Columns and labels:
[1] = molecular target: Cytochrome P450 2D6 (Homo sapiens, UniProt P10635); experiment: Inhibition of CYP2D6 in human liver microsomes by LC-MS/MS analysis; type: ADME, Microsome
In short: (§1)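 Human liver microsomes incubated with isoform-specific substrates and compound, typically 0.1–25 μM. Metabolite formation read by LC-MS/MS, […]. IC50 calculated from the decrease in metabolite formation relative to vehicle control.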

[2] = molecular target: Cytochrome P450 3A4 (Homo sapiens, UniProt P08684); experiment: Inhibition of CYP3A4 in human liver microsomes by LC-MS/MS analysis; type: ADME, Microsome; in short: as §1
Chain of Cytochrome P450 3A4 (P08684 whole entry): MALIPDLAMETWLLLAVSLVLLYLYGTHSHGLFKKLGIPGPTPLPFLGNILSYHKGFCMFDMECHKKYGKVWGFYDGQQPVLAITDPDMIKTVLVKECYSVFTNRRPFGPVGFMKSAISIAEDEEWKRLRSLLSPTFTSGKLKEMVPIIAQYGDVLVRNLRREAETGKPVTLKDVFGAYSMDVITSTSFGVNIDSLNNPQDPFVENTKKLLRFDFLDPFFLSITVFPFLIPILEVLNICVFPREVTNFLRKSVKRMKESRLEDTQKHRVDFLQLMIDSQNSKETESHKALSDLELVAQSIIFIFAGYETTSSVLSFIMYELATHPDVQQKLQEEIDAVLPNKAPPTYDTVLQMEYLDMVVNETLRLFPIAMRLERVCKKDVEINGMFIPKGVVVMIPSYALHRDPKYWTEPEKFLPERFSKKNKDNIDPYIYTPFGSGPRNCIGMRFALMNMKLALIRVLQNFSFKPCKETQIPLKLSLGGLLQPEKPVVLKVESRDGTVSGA

[3] = tested on: Brain; experiment: Drug level in mouse brain at 30 mg/kg, po; type: ADME, organism-based; design: dose 30 mg/kg, route oral; conditions: in vivo
In short: (§2)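 Male mice dosed orally at 3, 10 or 30 mg/kg in 5% transcutol/saline, 60 min before the tail suspension test. Terminal whole brain (ng/g) and plasma (ng/mL) samples taken from the test animals. Brain/plasma ratio derived from these levels.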

[4] = tested on: Mus musculus; experiment: Antidepressant activity in mouse assessed as reduction of immobility time at 10 mg/kg, po after 60 mins by tail suspension test relative to control; type: functional; design: scale not given: the % may be the effect or the level left
In short: (§3)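 Mouse tail suspension test, male mice (10–12 per group, blind). Single oral dose in 5% transcutol in saline, 60 min pretreatment. Immobility recorded automatically for 5 min. Compared with vehicle group. Desipramine 100 mg/kg PO used as reference. One-way ANOVA with Dunnett's post test, p < 0.05.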

[5] = tested on: Brain; experiment: Drug level in mouse brain assessed as (3aS,6aR)-3a-(3,4-dichlorophenyl)octahydrocyclopenta[c]pyrrole level at 10 mg/kg, po; type: ADME, organism-based; design: dose 10 mg/kg, route oral; conditions: in vivo; in short: as §2
[6] = tested on: Plasma; experiment: Plasma concentration in mouse assessed as (3aS,6aR)-3a-(3,4-dichlorophenyl)octahydrocyclopenta[c]pyrrole level at 3 mg/kg, po; type: ADME, organism-based; design: dose 3 mg/kg, route oral; conditions: in vivo; in short: as §2
[7] = molecular target: T1, CYP1A (Homo sapiens, UniProt P04798+P05177); experiment: Inhibition of CYP1A in human liver microsomes by LC-MS/MS analysis; type: ADME, Microsome; in short: as §1
T1 sequence (P04798 whole entry): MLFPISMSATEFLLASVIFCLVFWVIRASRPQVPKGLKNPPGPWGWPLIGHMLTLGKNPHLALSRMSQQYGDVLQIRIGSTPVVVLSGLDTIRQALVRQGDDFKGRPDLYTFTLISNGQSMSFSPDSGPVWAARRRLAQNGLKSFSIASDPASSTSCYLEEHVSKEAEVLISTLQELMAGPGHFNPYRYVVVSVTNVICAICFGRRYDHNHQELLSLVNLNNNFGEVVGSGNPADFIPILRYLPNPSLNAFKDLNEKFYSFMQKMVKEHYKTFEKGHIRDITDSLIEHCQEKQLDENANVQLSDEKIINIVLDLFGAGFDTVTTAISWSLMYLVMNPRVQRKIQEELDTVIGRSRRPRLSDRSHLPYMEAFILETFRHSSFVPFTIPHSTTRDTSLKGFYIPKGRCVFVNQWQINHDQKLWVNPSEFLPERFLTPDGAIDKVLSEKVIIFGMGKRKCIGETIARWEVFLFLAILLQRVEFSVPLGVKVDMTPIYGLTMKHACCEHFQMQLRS
T1 sequence (P05177 whole entry): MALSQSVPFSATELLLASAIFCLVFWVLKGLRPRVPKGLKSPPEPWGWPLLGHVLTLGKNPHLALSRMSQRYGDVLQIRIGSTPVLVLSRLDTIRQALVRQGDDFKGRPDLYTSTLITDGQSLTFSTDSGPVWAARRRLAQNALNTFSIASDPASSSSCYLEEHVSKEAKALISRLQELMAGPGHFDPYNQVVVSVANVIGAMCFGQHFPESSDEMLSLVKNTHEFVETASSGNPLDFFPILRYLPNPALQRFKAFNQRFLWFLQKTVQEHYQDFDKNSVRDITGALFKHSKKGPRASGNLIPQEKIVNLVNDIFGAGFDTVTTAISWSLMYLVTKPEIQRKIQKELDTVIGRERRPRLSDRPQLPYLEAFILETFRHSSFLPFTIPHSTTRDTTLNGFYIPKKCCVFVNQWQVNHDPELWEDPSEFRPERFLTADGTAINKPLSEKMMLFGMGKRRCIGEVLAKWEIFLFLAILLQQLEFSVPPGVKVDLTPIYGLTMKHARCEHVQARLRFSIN

[8] = molecular target: Sodium-dependent noradrenaline transporter (Homo sapiens, UniProt P23975); experiment: Inhibition of norepinephrine reuptake at NET expressed in MDCK cells; type: cell-based
Chain of Sodium-dependent noradrenaline transporter (P23975 whole entry): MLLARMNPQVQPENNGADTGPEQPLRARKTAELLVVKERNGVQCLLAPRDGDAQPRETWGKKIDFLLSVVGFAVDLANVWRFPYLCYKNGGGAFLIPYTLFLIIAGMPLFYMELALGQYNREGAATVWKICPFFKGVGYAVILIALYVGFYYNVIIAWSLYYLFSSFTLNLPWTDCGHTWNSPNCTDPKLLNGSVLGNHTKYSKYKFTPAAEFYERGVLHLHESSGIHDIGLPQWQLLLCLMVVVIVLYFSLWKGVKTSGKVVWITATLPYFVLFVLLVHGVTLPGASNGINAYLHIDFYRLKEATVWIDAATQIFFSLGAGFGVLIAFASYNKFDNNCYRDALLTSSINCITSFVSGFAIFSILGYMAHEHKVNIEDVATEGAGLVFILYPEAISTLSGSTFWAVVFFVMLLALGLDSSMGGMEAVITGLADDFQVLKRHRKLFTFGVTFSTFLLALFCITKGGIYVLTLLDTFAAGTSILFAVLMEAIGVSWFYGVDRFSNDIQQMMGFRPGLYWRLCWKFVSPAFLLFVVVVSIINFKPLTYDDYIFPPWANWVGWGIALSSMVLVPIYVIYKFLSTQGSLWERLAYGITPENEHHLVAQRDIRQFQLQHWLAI

[9] = tested on: Mus musculus; experiment: Antidepressant activity in po dosed mouse assessed as reduction of immobility time after 60 mins by tail suspension test; type: functional, organism-based; in short: as §3
[10] = tested on: Plasma; experiment: Plasma concentration in mouse at 3 mg/kg, po; type: ADME, organism-based; design: dose 3 mg/kg, route oral; conditions: in vivo; in short: as §2
[11] = Half life in human liver microsomes at 3 uM by LC-MS/MS analysis; type: ADME, Microsome
In short: (§4)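 Human or mouse liver microsomes (0.5 mg/mL) incubated with 3 μM compound at 37 °C. Reaction started with NADPH and stopped with methanol containing internal standard. Loss of compound followed over 45 min by LC-MS/MS. Peak area ratio to internal standard plotted against time and the slope of the line taken.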

[12] = tested on: Brain; experiment: Drug level in mouse brain assessed as (3aS,6aR)-3a-(3,4-dichlorophenyl)octahydrocyclopenta[c]pyrrole level at 3 mg/kg, po; type: ADME, organism-based; design: dose 3 mg/kg, route oral; conditions: in vivo; in short: as §2
[13] = molecular target: Sodium-dependent serotonin transporter (Homo sapiens, UniProt P31645); experiment: Inhibition of serotonin reuptake at SERT expressed in HEK293 cells; type: cell-based
Chain of Sodium-dependent serotonin transporter (P31645 whole entry): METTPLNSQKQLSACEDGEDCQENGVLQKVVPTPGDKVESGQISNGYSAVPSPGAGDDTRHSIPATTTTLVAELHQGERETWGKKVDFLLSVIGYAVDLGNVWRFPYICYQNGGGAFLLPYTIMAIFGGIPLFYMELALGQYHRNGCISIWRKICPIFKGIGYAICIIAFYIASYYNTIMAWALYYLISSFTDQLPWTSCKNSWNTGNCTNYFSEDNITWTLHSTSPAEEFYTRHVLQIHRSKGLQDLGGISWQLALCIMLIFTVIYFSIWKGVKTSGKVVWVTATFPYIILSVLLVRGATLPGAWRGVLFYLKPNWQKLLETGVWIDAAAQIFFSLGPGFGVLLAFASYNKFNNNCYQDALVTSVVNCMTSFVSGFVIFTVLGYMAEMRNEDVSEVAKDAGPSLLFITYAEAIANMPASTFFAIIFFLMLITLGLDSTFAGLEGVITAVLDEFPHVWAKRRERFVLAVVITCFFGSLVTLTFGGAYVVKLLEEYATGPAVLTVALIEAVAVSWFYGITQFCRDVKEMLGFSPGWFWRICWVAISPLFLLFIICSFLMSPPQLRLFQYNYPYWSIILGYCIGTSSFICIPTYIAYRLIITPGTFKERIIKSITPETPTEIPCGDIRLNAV

[14] = tested on: Plasma; experiment: Plasma concentration in mouse assessed as (3aS,6aR)-3a-(3,4-dichlorophenyl)octahydrocyclopenta[c]pyrrole level at 10 mg/kg, po; type: ADME, organism-based; design: dose 10 mg/kg, route oral; conditions: in vivo; in short: as §2
[15] = molecular target: Cytochrome P450 2C19 (Homo sapiens, UniProt P33261); experiment: Inhibition of CYP2C19 in human liver microsomes by LC-MS/MS analysis; type: ADME, Microsome; in short: as §1
Chain of Cytochrome P450 2C19 (P33261 whole entry): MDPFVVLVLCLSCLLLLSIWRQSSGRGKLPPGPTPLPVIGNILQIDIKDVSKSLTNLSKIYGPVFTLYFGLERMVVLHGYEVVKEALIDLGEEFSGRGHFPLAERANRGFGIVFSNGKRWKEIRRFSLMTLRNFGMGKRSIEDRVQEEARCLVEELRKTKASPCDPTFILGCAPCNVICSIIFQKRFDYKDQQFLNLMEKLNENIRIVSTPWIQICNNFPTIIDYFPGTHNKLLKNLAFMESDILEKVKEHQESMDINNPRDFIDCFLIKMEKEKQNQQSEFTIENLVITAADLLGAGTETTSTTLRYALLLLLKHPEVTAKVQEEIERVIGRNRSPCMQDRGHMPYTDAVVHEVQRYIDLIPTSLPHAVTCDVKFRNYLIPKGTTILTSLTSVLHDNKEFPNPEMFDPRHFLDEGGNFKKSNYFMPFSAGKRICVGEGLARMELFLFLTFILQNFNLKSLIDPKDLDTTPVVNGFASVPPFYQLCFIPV

[16] = Ratio of drug level in brain to plasma in po dosed mouse; type: ADME, organism-based; conditions: brain and plasma, read-out: BPR; in short: as §2
[17] = molecular target: Cytochrome P450 2C9 (Homo sapiens, UniProt P11712); experiment: Inhibition of CYP2C9 in human liver microsomes by LC-MS/MS analysis; type: ADME, Microsome; in short: as §1
Chain of Cytochrome P450 2C9 (P11712 whole entry): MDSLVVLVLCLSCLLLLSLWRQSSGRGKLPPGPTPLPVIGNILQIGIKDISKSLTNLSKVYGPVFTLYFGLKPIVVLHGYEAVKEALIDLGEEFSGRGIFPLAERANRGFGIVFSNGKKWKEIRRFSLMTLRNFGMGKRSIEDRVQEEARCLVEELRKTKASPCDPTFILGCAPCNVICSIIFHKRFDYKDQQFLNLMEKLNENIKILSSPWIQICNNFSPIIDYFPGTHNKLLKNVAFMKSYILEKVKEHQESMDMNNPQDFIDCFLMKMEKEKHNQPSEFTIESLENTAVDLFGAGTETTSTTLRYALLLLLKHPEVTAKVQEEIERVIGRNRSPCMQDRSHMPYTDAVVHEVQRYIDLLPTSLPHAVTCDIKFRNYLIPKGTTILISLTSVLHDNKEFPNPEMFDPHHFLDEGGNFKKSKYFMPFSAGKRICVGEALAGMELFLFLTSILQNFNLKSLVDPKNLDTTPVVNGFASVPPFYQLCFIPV

[18] = tested on: Plasma; experiment: Plasma concentration in mouse at 10 mg/kg, po; type: ADME, organism-based; design: dose 10 mg/kg, route oral; conditions: in vivo; in short: as §2
[19] = tested on: Plasma; experiment: Plasma concentration in mouse assessed as (3aS,6aR)-3a-(3,4-dichlorophenyl)octahydrocyclopenta[c]pyrrole level at 30 mg/kg, po; type: ADME, organism-based; design: dose 30 mg/kg, route oral; conditions: in vivo; in short: as §2
[20] = tested on: Mus musculus; experiment: Antidepressant activity in mouse assessed as reduction of immobility time at 100 mg/kg, po after 60 mins by tail suspension test relative to control; type: functional; design: scale not given: the % may be the effect or the level left; in short: as §3
[21] = Half life in mouse liver microsomes at 3 uM by LC-MS/MS analysis; type: ADME, Microsome; in short: as §4
[22] = tested on: Mus musculus; experiment: Antidepressant activity in mouse assessed as reduction of immobility time at 30 mg/kg, po after 60 mins by tail suspension test relative to control; type: functional; design: scale not given: the % may be the effect or the level left; in short: as §3
[23] = tested on: Plasma; experiment: Plasma concentration in mouse at 30 mg/kg, po; type: ADME, organism-based; design: dose 30 mg/kg, route oral; conditions: in vivo; in short: as §2
[24] = tested on: Brain; experiment: Drug level in mouse brain at 3 mg/kg, po; type: ADME, organism-based; design: dose 3 mg/kg, route oral; conditions: in vivo; in short: as §2
[25] = molecular target: Sodium-dependent dopamine transporter (Homo sapiens, UniProt Q01959); experiment: Inhibition of dopamine reuptake at DAT expressed in CHO-K1 cells; type: cell-based
Chain of Sodium-dependent dopamine transporter (Q01959 whole entry): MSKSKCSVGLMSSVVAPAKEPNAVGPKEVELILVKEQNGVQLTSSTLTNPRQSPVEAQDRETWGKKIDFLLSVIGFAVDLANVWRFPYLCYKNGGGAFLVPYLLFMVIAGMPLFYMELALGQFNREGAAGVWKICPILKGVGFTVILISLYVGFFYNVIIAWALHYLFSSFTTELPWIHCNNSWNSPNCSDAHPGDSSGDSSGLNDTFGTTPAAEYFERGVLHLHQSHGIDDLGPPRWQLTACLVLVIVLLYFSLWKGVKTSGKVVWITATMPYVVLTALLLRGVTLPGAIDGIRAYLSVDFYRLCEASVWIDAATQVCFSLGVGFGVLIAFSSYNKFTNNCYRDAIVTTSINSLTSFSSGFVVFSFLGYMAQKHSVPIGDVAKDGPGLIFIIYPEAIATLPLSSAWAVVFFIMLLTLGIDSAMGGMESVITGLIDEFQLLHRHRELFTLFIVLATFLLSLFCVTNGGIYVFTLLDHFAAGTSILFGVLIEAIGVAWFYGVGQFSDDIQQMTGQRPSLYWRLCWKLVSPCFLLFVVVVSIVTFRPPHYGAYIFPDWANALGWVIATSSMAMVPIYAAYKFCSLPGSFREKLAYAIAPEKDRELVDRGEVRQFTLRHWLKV

[26] = tested on: Brain; experiment: Drug level in mouse brain at 10 mg/kg, po; type: ADME, organism-based; design: dose 10 mg/kg, route oral; conditions: in vivo; in short: as §2
[27] = tested on: Brain; experiment: Drug level in mouse brain assessed as (3aS,6aR)-3a-(3,4-dichlorophenyl)octahydrocyclopenta[c]pyrrole level at 30 mg/kg, po; type: ADME, organism-based; design: dose 30 mg/kg, route oral; conditions: in vivo; in short: as §2
[28] = molecular target: Voltage-gated inwardly rectifying potassium channel KCNH2 (Homo sapiens, UniProt Q12809); experiment: Inhibition of human ERG expressed in CHO cells by high throughput single cell planar patch clamp method; type: cell-based
Chain of Voltage-gated inwardly rectifying potassium channel KCNH2 (Q12809 whole entry): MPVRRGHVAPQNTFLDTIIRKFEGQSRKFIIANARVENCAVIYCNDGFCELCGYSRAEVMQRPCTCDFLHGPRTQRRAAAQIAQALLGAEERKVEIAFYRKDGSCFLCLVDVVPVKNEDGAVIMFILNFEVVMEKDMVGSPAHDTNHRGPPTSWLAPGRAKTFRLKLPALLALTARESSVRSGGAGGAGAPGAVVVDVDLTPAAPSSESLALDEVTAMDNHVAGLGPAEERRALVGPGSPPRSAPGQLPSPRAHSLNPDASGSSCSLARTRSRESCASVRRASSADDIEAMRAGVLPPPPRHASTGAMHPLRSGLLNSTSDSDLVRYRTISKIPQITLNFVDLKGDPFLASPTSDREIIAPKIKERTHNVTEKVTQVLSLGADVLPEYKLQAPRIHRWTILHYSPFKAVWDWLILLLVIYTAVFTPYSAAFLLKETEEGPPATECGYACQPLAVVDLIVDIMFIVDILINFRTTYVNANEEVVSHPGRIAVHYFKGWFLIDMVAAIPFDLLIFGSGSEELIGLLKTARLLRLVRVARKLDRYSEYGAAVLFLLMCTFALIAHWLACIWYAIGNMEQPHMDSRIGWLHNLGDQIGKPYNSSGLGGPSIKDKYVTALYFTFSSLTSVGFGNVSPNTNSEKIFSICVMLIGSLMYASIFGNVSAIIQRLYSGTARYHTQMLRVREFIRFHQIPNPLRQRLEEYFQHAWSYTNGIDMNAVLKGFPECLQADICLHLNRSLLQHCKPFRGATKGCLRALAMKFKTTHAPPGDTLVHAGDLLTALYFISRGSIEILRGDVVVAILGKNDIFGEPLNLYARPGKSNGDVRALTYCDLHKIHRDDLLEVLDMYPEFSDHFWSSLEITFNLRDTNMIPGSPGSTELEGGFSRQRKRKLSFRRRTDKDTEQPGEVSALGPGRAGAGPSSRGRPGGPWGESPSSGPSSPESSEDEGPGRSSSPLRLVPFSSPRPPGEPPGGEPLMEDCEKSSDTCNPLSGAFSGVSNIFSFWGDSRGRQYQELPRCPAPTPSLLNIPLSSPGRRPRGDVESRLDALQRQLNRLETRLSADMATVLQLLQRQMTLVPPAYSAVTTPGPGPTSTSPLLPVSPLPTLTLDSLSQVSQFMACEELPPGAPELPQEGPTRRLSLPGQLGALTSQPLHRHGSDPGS

Chain of Cytochrome P450 2D6 (P10635 whole entry, canonical isoform): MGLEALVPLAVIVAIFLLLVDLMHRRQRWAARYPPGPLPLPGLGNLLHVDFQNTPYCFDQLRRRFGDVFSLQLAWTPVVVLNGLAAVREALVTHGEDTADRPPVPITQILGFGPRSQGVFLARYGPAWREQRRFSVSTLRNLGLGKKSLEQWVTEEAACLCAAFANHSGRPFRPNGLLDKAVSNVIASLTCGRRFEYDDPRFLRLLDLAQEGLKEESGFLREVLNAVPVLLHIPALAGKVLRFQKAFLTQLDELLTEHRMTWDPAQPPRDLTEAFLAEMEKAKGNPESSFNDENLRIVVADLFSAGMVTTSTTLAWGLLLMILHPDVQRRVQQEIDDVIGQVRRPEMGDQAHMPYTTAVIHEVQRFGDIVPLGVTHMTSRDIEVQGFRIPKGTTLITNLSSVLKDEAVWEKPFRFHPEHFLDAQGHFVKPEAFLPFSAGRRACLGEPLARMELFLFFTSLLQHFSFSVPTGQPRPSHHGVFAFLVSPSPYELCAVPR

| SMILES | IC50 [1] | IC50 [2] | IC50 [7] | IC50 [8] | half-life at 3 µM [11] | IC50 [13] | IC50 [15] | IC50 [17] | half-life at 3 µM [21] | IC50 [25] | IC50 [28] | also measured |
| --- | --- | --- | --- | --- | --- | --- | --- | --- | --- | --- | --- | --- |
| CN1C[C@H]2CCC[C@@]2(c2ccc(Cl)c(Cl)c2)C1 | 5.21 µM | > 25 µM | > 25 µM | 0.0224 µM | 0.617 h | 0.00363 µM | 7.22 µM | > 25 µM | 0.45 h | 0.148 µM |  | Drug uptake [3]: 507 ng/g; Activity [4]: 25%; Drug uptake [5]: 4762 ng/g; Cp [6]: 69 ng/mL; Activity [9]: Dose-dependent effect; Cp [10]: 2 ng/mL; Drug uptake [12]: 1531 ng/g; Cp [14]: 211 ng/mL; Kp [16]: 2; Cp [18]: 7 ng/mL; Cp [19]: 537 ng/mL; Activity [20]: 26%; Activity [22]: 31%; Cp [23]: 30 ng/mL; Drug uptake [24]: 34 ng/g; Drug uptake [26]: 113 ng/g; Drug uptake [27]: 11433 ng/g |
| Clc1ccc([C@]23CCCC[C@H]2CNC3)cc1Cl | 2.65 µM | 8.39 µM | 7.96 µM | 0.178 µM | > 5 h | 0.0977 µM | > 25 µM | > 25 µM | > 5 h | 0.457 µM | 6.48 µM |  |
| Clc1ccc([C@@]23CCC[C@@H]2CNC3)cc1Cl | 6.96 µM | > 5 µM | 18.7 µM | 0.107 µM | 4.37 h | 0.049 µM | 11.9 µM | > 25 µM | 1.52 h | 0.123 µM | 5.28 µM |  |
